Source: ChEMBL document CHEMBL1155485, “Pyrimidine ribonucleotides with enhanced selectivity as P2Y(6) receptor agonists: novel 4-alkyloxyimino, (S)-methanocarba, and 5'-triphosphate gamma-ester modifications” (J Med Chem, 2010)
pEC50: −log10 of the molar value.

Legend:
P2Y purinoceptor 2 [1] = target: T1, P2Y purinoceptor 2 (Homo sapiens, UniProt P41231); assay: Agonist activity at human recombinant P2Y2 receptor expressed in human 1321N1 cells assessed as [3H]inositol phosphate production by scintillation proximity assay; type: functional, cell-based
Procedure, shortened: (§1)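 Stably transfected 1321N1 astrocytoma cells (human P2Y2, P2Y4 or P2Y6 receptor) seeded at 20,000 cells/well two days before assay; labelled 16 h with myo-[3H]inositol (1.0 μCi) in serum-free inositol-free DMEM. Agonist added in HEPES pH 7.3/HBSS with LiCl (50 mM, fivefold stock), 30 min at 37°C; stopped with ice-cold 50 mM formic acid. [3H]inositol phosphates read by SPA.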

P2Y purinoceptor 4 = P2Y purinoceptor 4 (Homo sapiens, UniProt P51582); assay: Agonist activity at human recombinant P2Y4 receptor expressed in human 1321N1 cells assessed as [3H]inositol phosphate production by scintillation proximity assay; type: functional, cell-based; procedure, shortened: as §1
[2] = Stability assessed as half life by HPLC in presence of human 1321N1 cell membranes; type: ADME, cell-based
Procedure, shortened: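 Nucleotide (10 μL of 2 mg/mL aqueous stock) mixed with 90 μL of astrocytoma cell membrane suspension in Dulbecco's PBS pH 7.4 (final protein 14.9 μg/mL), incubated at 37°C. At intervals, aliquots were diluted tenfold in water or 5 mM TBAP and analysed by reverse-phase HPLC (TBAP–acetonitrile gradient). Half-life was taken from peak area.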

[3] = Stability assessed as half life in aqueous acidic solution at pH 1.2 by HPLC; type: physicochemical; settings: buffer
Procedure, shortened: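 Nucleotide (10 μL of 2 mg/mL aqueous stock) mixed with 90 μL of HCl/NaCl buffer pH 1.2 and held at 37°C. Aliquots taken at intervals were diluted tenfold in water or 5 mM TBAP and run on reverse-phase HPLC with a 5 mM TBAP–acetonitrile gradient. Half-life was derived from peak area.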

Homo sapiens [4] = organism: Homo sapiens; assay: Selectivity ratio of EC50 for human P2Y4 receptor to EC50 for human P2Y6 receptor
P2Y purinoceptor 6 [5] = target: T2, P2Y purinoceptor 6 (Homo sapiens, UniProt Q15077); assay: Agonist activity at human recombinant P2Y6 receptor expressed in human 1321N1 cells assessed as [3H]inositol phosphate production by scintillation proximity assay; type: functional, cell-based; procedure, shortened: as §1
Homo sapiens [6] = organism: Homo sapiens; assay: Selectivity ratio of EC50 for human P2Y2 receptor to EC50 for human P2Y6 receptor
P2Y purinoceptor 2 [7] = target: T1, P2Y purinoceptor 2; assay: Agonist activity at human recombinant P2Y2 receptor expressed in human 1321N1 cells assessed as [3H]inositol phosphate production at 10 uM by scintillation proximity assay; type: functional, cell-based
P2Y purinoceptor 6 [8] = target: T2, P2Y purinoceptor 6; assay: Agonist activity at human recombinant P2Y6 receptor expressed in human 1321N1 cells assessed as [3H]inositol phosphate production up to 10 uM by scintillation proximity assay; type: functional, cell-based
Procedure, shortened: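 Human 1321N1 astrocytoma cells stably expressing the human P2Y2 or P2Y6 receptor, seeded at 20,000 cells/well two days before assay. Inositol lipids labelled for 16 h with 1.0 μCi myo-[3H]inositol in serum-free, inositol-free DMEM. Agonist added in HEPES pH 7.3/HBSS with LiCl, 30 min at 37°C. Stopped with ice-cold 50 mM formic acid; [3H]inositol phosphates counted by scintillation proximity assay. Triplicates.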

T2 sequence (Q15077 whole entry): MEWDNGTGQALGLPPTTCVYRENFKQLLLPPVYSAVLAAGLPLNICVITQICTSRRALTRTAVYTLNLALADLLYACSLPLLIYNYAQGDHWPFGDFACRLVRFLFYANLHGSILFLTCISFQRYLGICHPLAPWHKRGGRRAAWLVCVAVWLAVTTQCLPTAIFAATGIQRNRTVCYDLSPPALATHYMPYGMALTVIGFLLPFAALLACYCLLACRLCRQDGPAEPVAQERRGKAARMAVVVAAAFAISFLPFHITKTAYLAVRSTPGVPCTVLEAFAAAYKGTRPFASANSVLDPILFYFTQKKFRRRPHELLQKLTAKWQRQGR
P2Y purinoceptor 4, sequence (P51582 whole entry): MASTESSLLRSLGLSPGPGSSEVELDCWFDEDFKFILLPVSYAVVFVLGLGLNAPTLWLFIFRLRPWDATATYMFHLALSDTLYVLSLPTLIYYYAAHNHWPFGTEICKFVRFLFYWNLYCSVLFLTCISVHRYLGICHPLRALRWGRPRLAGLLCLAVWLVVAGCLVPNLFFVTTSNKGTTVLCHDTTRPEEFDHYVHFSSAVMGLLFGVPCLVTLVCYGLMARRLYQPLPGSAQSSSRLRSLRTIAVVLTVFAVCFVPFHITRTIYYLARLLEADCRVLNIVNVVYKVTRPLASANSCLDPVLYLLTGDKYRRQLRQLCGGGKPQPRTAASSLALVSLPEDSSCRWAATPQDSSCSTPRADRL
T1 sequence (P41231 whole entry): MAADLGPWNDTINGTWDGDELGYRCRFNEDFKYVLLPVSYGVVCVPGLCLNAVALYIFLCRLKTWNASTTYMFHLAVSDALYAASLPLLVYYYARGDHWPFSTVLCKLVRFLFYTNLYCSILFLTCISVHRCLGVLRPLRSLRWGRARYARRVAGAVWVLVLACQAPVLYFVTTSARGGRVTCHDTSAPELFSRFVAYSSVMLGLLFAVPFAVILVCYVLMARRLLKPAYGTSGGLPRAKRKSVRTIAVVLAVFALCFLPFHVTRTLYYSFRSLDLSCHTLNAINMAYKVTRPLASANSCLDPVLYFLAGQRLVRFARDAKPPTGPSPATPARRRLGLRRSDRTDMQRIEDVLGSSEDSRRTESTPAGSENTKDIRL

Structure (SMILES) | pEC50 (P2Y purinoceptor 4) | pEC50 (P2Y purinoceptor 6 [5]) | pEC50 (P2Y purinoceptor 2 [1]) | t1/2 [2] [h] | t1/2 [3] [h] | other results
CCN(CC)CC.CO/N=c1/ccn([C@@H]2O[C@H](COP(=O)(O)OP(=O)(O)OP(=O)(O)OC[C@H]3O[C@@H](n4ccc(=O)[nH]c4=O)[C@H](O)[C@@H]3O)[C@@H](O)[C@H]2O)c(=O)[nH]1 | 6.10 | 7.92 | 6.77 | 23 | 120 | Ratio EC50 (Homo sapiens [4]): 66; Ratio EC50 (Homo sapiens [6]): 14
CCN(CC)CC.O=c1ccn([C@@H]2O[C@H](COP(=O)(O)OP(=O)(O)OP(=O)(O)Oc3ccccc3)[C@@H](O)[C@H]2O)c(=O)[nH]1 |  | 5.67 | < 5.00 | 43 | 164 | Activity (P2Y purinoceptor 2 [7]): < 50%; Activity (P2Y purinoceptor 6 [8]): < 50%
CCN(CC)CC.O=c1ccn([C@@H]2O[C@H](COP(=O)(O)OP(=O)(O)OP(=O)(O)O[C@H]3O[C@H](CO)[C@@H](O)[C@H](O)[C@H]3O)[C@@H](O)[C@H]2O)c(=O)[nH]1 |  | < 5.00 |  | 29 | 5.1 | Activity (P2Y purinoceptor 6 [8]): < 50%
CCN(CC)CC.O=c1[nH]/c(=N\OCc2ccccc2)ccn1[C@@H]1O[C@H](COP(=O)(O)OP(=O)(O)O)[C@@H](O)[C@H]1O | 5.94 |  | 5.67 | 26 | 126 | Ratio EC50 (Homo sapiens [4]): 44; Ratio EC50 (Homo sapiens [6]): 82
O=c1[nH]c(=O)n([C@@H]2O[C@H](COP(=O)(O)OP(=O)(O)O)[C@@H](O)[C@H]2O)cc1I |  | 7.82 |  |  |  | 
CCN(CC)CC.O=c1ccn([C@@H]2O[C@H](COP(=O)(O)CP(=O)(O)OP(=O)(O)OC[C@H]3O[C@@H](n4ccc(=O)[nH]c4=O)[C@H](O)[C@@H]3O)[C@@H](O)[C@H]2O)c(=O)[nH]1 |  | 5.89 | < 5.00 | 62 | 34 | 
CO/N=c1/ccn([C@@H]2O[C@H](COP(=O)(O)CP(=O)(O)O)[C@@H](O)[C@H]2O)c(=O)[nH]1 |  |  |  |  |  | Activity (P2Y purinoceptor 2 [7]): < 50%
CCN(CC)CC.O=c1ccn([C@@H]2O[C@H](COP(=O)(O)CP(=O)(O)OP(=O)(O)O[C@H]3O[C@H](CO)[C@@H](O)[C@H](O)[C@H]3O)[C@@H](O)[C@H]2O)c(=O)[nH]1 |  | < 5.00 |  | 19 | 2.8 | Activity (P2Y purinoceptor 6 [8]): < 50%
O=c1ccn([C@@H]2O[C@H](COP(=O)(O)OP(=O)(O)OP(=O)(O)O)[C@@H](O)[C@H]2O)c(=O)[nH]1 [URIDINE TRIPHOSPHATE] |  |  |  | 31 | 23 | 
CO/N=c1/ccn([C@@H]2O[C@H](COP(=O)(O)OP(=O)(O)OP(=O)(O)Oc3ccccc3)[C@@H](O)[C@H]2O)c(=O)[nH]1 |  | 5.46 | < 5.00 |  |  | Activity (P2Y purinoceptor 2 [7]): < 50%
CCN(CC)CC.CO/N=c1/ccn([C@@H]2O[C@H](COP(=O)(O)OP(=O)(O)O)[C@@H](O)[C@H]2O)c(=O)[nH]1 | 5.19 |  | 5.44 | 55 | 116 | 
CCN(CC)CC.O=c1ccn([C@@H]2O[C@H](COP(=O)(O)OP(=O)(O)OP(=O)(O)OC3CCCCC3)[C@@H](O)[C@H]2O)c(=O)[nH]1 |  | 5.16 | 5.64 | 62 | 193 | 

Continued, in another order:

pEC50 (P2Y purinoceptor 4) | pEC50 (P2Y purinoceptor 6 [5]) | Structure (SMILES) | pEC50 (P2Y purinoceptor 2 [1]) | t1/2 [2] [h] | t1/2 [3] [h] | other results
 | 6.74 | CO/N=c1/ccn([C@@H]2O[C@H](COP(=O)(O)OP(=O)(O)OP(=O)(O)O[C@H]3O[C@H](CO)[C@@H](O)[C@H](O)[C@H]3O)[C@@H](O)[C@H]2O)c(=O)[nH]1 | < 5.00 |  |  | Activity (P2Y purinoceptor 2 [7]): < 50%
7.30 | 7.10 | CO/N=c1\ccn([C@@H]2O[C@H](COP(=O)(O)OP(=O)(O)OP(=O)(O)O)[C@@H](O)[C@H]2O)c(=O)[nH]1 | 7.30 |  |  | 
 | 6.15 | O=c1ccn([C@@H]2O[C@H](COP(=O)(O)CP(=O)(O)O)[C@@H](O)[C@H]2O)c(=O)[nH]1 |  |  |  | 
 | < 5.00 | O=C(Cn1c(=O)ccn([C@@H]2O[C@H](COP(=O)(O)OP(=O)(O)OP(=O)(O)O[C@H]3O[C@H](CO)[C@@H](O)[C@H](O)[C@H]3O)[C@@H](O)[C@H]2O)c1=O)c1ccccc1 |  |  |  | Activity (P2Y purinoceptor 6 [8]): < 50%
6.25 | 7.20 | CONc1ccn([C@@H]2O[C@H](COP(=O)(O)OP(=O)(O)OP(=O)(O)OC[C@H]3O[C@@H](n4ccc(NOC)nc4=O)[C@H](O)[C@@H]3O)[C@@H](O)[C@H]2O)c(=O)n1 | 5.67 |  |  | 
 | 5.33 | O=c1[nH]c(=O)n([C@@H]2O[C@H](COP(=O)(O)OP(=O)(O)OP(=O)(O)O[C@H]3O[C@H](CO)[C@@H](O)[C@H](O)[C@H]3O)[C@@H](O)[C@H]2O)cc1I |  |  |  | 
5.21 |  | CC(C)(C)O/N=c1/ccn([C@@H]2O[C@H](COP(=O)(O)OP(=O)(O)O)[C@@H](O)[C@H]2O)c(=O)[nH]1 | 5.45 |  |  | 
6.74 |  | CCO/N=c1/ccn([C@@H]2O[C@H](COP(=O)(O)OP(=O)(O)O)[C@@H](O)[C@H]2O)c(=O)[nH]1 | 6.55 |  |  | 
6.52 | 5.86 | O=c1ccn([C@@]23C[C@H]2[C@H](COP(=O)(O)OP(=O)(O)OP(=O)(O)O)[C@@H](O)[C@H]3O)c(=O)[nH]1 | 7.10 |  |  | 
 | 6.89 | O=c1[nH]c(=O)n([C@@H]2O[C@H](COP(=O)(O)CP(=O)(O)O)[C@@H](O)[C@H]2O)cc1I |  |  |  | 
